# Active and inactive are the calls of the source. The calls are words filed in the database; no cut-off is given here.
# Legend:
# [1] = system: A549; assay: Cell cycle arrest in human A549 cells assessed as accumulation at S phase at 5 uM after 48 hrs by flow cytometry (reference value: 12.0 %); format: functional
# [2] = system: A549; assay: Cell cycle arrest in human A549 cells assessed as accumulation at sub-G1 phase at 5 uM after 24 hrs by flow cytometry (reference value: 7.8 %); format: functional
# [3] = (§1) Cytotoxicity against human MIAPaCa2 cells after 48 hrs by MTT assay; format: functional, cell-based; conditions: MIA PaCa-2, 48 h
# Outline: (§2)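 Cells seeded and grown 24 h, then exposed 48 h to a range of concentrations in DMSO (final 0.1%), with vehicle controls at equal DMSO. Medium replaced with 0.5 mg/mL MTT in RPMI with 10% FBS for 2 h at 37 °C, reduced dye dissolved in DMSO, absorbance read at 540 nm. Triplicates; IC50 from dose–response.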
# [4] = system: A549; assay: Cell cycle arrest in human A549 cells assessed as accumulation at sub-G1 phase at 5 uM after 48 hrs by flow cytometry (reference value: 4.9 %); format: functional
# [5] = system: A549; assay: Cell cycle arrest in human A549 cells assessed as accumulation at G2/M phase at 5 uM after 24 hrs by flow cytometry (reference value: 21.6 %); format: functional
# [6] = system: A549; assay: Cell cycle arrest in human A549 cells assessed as accumulation at G0/G1 phase at 5 uM after 48 hrs by flow cytometry (reference value: 57.8 %); format: functional
# [7] = system: A549; assay: Selectivity ratio of IC50 for human A549 cells to IC50 for human MIAPaCa2 cells; format: functional
# [8] = system: A549; assay: Cell cycle arrest in human A549 cells assessed as accumulation at G2/M phase at 5 uM after 48 hrs by flow cytometry (reference value: 25.4 %); format: functional
# [9] = system: A549; assay: Cytotoxicity against human A549 cells after 48 hrs by MTT assay; format: functional, cell-based; conditions: for IC50: A549, 48 h; outline: as §2
# [10] = biological target: T1, Voltage-dependent T-type calcium channel subunit alpha-1G (Homo sapiens, UniProt O43497); assay: Inhibition of T-type CaV3.1 channel (unknown origin) expressed in HEK293 cells assessed as inhibition of calcium current at 1 uM by whole cell patch-clamp method; format: cell-based
# [11] = system: A549; assay: Cell cycle arrest in human A549 cells assessed as accumulation at S phase at 5 uM after 24 hrs by flow cytometry (reference value: 17.6 %); format: functional
# [12] = system: A549; assay: Cell cycle arrest in human A549 cells assessed as accumulation at G0/G1 phase at 5 uM after 24 hrs by flow cytometry (reference value: 53.1 %); format: functional
# [13] = biological target: T1, Voltage-dependent T-type calcium channel subunit alpha-1G; assay: Inhibition of T-type CaV3.1 channel (unknown origin) expressed in HEK293 cells assessed as inhibition of calcium current by whole cell patch-clamp method; format: cell-based
# [14] = system: A549; assay: Induction of apoptosis in human A549 cells assessed as early apoptotic cells at 1 uM after 24 hrs by annexin V/PI staining-based FACS analysis (reference value: 2.6 %)
# [15] = system: A549; assay: Induction of apoptosis in human A549 cells assessed as viable cells at 3 uM after 24 hrs by annexin V/PI staining-based FACS analysis (reference value: 91.1 %); conditions: A549, 24 h
# [16] = system: A549; assay: Induction of apoptosis in human A549 cells assessed as late apoptotic cells at 1 uM after 24 hrs by annexin V/PI staining-based FACS analysis (reference value: 3.5 %)
# [17] = system: MIA PaCa-2; assay: as §1; format: functional, cell-based; outline: as §2
# [18] = system: A549; assay: Induction of apoptosis in human A549 cells assessed as early apoptotic cells at 3 uM after 24 hrs by annexin V/PI staining-based FACS analysis (reference value: 2.6 %)
# [19] = system: A549; assay: Ratio of KYS05090 IC50 to compound IC50 for human A549 cells after 48 hrs by MTT assay; format: functional
# [20] = system: A549; assay: Induction of apoptosis in human A549 cells assessed as necrotic cells at 5 uM after 24 hrs by annexin V/PI staining-based FACS analysis (reference value: 2.8 %)
# [21] = system: A549; assay: Induction of apoptosis in human A549 cells assessed as early apoptotic cells at 5 uM after 24 hrs by annexin V/PI staining-based FACS analysis (reference value: 2.6 %)
# [22] = system: A549; assay: Induction of apoptosis in human A549 cells assessed as reduction in pro-caspase-3 expression at 5 uM after 24 hrs by Western blot analysis; format: functional, cell-based
# Outline: (§3)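 Cells treated 24 h without compound or at 1, 3 or 5 µM. Pro-caspase-3, pro-caspase-9 and PARP cleavage assessed by Western blot.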
# [23] = system: A549; assay: Induction of apoptosis in human A549 cells assessed as reduction in pro-caspase-9 expression at 5 uM after 24 hrs by Western blot analysis; format: functional, cell-based; outline: as §3
# [24] = system: MIA PaCa-2; assay: Ratio of KYS05090 IC50 to compound IC50 for human MIAPaCa2 cells after 48 hrs by MTT assay; format: functional
# [25] = system: A549; assay: Induction of apoptosis in human A549 cells assessed as viable cells at 5 uM after 24 hrs by annexin V/PI staining-based FACS analysis (reference value: 91.1 %); conditions: A549, 24 h
# [26] = system: A549; assay: Induction of apoptosis in human A549 cells assessed as necrotic cells at 3 uM after 24 hrs by annexin V/PI staining-based FACS analysis (reference value: 2.8 %)
# [27] = system: A549; assay: Induction of apoptosis in human A549 cells assessed as increase in PARP protein cleavage at 5 uM after 24 hrs by Western blot analysis; format: functional, cell-based; outline: as §3
# [28] = system: A549; assay: Induction of apoptosis in human A549 cells assessed as late apoptotic cells at 3 uM after 24 hrs by annexin V/PI staining-based FACS analysis (reference value: 3.5 %)
# [29] = system: A549; assay: Induction of apoptosis in human A549 cells assessed as necrotic cells at 1 uM after 24 hrs by annexin V/PI staining-based FACS analysis (reference value: 2.8 %)
# [30] = system: A549; assay: Induction of apoptosis in human A549 cells assessed as late apoptotic cells at 5 uM after 24 hrs by annexin V/PI staining-based FACS analysis (reference value: 3.5 %)
# [31] = system: A549; assay: Induction of apoptosis in human A549 cells assessed as viable cells at 1 uM after 24 hrs by annexin V/PI staining-based FACS analysis (reference value: 91.1 %); conditions: A549, 24 h
# [32] = system: A549; assay: Cell cycle arrest in human A549 cells assessed as accumulation at G0/G1 phase at 10 uM after 48 hrs by flow cytometry (reference value: 57.8 %); format: functional
# [33] = system: A549; assay: Cell cycle arrest in human A549 cells assessed as accumulation at G2/M phase at 10 uM after 24 hrs by flow cytometry (reference value: 21.6 %); format: functional
# [34] = system: A549; assay: Cell cycle arrest in human A549 cells assessed as accumulation at S phase at 10 uM after 24 hrs by flow cytometry (reference value: 17.6 %); format: functional
# [35] = system: A549; assay: Cell cycle arrest in human A549 cells assessed as accumulation at sub-G1 phase at 10 uM after 48 hrs by flow cytometry (reference value: 4.9 %); format: functional
# [36] = system: A549; assay: Cell cycle arrest in human A549 cells assessed as accumulation at sub-G1 phase at 10 uM after 24 hrs by flow cytometry (reference value: 7.8 %); format: functional
# [37] = system: A549; assay: Cell cycle arrest in human A549 cells assessed as accumulation at G2/M phase at 10 uM after 48 hrs by flow cytometry (reference value: 25.4 %); format: functional
# [38] = system: A549; assay: Cell cycle arrest in human A549 cells assessed as accumulation at G0/G1 phase at 10 uM after 24 hrs by flow cytometry (reference value: 53.1 %); format: functional
# [39] = system: A549; assay: Cell cycle arrest in human A549 cells assessed as accumulation at S phase at 10 uM after 48 hrs by flow cytometry (reference value: 12.0 %); format: functional
# T1 sequence (O43497 whole entry): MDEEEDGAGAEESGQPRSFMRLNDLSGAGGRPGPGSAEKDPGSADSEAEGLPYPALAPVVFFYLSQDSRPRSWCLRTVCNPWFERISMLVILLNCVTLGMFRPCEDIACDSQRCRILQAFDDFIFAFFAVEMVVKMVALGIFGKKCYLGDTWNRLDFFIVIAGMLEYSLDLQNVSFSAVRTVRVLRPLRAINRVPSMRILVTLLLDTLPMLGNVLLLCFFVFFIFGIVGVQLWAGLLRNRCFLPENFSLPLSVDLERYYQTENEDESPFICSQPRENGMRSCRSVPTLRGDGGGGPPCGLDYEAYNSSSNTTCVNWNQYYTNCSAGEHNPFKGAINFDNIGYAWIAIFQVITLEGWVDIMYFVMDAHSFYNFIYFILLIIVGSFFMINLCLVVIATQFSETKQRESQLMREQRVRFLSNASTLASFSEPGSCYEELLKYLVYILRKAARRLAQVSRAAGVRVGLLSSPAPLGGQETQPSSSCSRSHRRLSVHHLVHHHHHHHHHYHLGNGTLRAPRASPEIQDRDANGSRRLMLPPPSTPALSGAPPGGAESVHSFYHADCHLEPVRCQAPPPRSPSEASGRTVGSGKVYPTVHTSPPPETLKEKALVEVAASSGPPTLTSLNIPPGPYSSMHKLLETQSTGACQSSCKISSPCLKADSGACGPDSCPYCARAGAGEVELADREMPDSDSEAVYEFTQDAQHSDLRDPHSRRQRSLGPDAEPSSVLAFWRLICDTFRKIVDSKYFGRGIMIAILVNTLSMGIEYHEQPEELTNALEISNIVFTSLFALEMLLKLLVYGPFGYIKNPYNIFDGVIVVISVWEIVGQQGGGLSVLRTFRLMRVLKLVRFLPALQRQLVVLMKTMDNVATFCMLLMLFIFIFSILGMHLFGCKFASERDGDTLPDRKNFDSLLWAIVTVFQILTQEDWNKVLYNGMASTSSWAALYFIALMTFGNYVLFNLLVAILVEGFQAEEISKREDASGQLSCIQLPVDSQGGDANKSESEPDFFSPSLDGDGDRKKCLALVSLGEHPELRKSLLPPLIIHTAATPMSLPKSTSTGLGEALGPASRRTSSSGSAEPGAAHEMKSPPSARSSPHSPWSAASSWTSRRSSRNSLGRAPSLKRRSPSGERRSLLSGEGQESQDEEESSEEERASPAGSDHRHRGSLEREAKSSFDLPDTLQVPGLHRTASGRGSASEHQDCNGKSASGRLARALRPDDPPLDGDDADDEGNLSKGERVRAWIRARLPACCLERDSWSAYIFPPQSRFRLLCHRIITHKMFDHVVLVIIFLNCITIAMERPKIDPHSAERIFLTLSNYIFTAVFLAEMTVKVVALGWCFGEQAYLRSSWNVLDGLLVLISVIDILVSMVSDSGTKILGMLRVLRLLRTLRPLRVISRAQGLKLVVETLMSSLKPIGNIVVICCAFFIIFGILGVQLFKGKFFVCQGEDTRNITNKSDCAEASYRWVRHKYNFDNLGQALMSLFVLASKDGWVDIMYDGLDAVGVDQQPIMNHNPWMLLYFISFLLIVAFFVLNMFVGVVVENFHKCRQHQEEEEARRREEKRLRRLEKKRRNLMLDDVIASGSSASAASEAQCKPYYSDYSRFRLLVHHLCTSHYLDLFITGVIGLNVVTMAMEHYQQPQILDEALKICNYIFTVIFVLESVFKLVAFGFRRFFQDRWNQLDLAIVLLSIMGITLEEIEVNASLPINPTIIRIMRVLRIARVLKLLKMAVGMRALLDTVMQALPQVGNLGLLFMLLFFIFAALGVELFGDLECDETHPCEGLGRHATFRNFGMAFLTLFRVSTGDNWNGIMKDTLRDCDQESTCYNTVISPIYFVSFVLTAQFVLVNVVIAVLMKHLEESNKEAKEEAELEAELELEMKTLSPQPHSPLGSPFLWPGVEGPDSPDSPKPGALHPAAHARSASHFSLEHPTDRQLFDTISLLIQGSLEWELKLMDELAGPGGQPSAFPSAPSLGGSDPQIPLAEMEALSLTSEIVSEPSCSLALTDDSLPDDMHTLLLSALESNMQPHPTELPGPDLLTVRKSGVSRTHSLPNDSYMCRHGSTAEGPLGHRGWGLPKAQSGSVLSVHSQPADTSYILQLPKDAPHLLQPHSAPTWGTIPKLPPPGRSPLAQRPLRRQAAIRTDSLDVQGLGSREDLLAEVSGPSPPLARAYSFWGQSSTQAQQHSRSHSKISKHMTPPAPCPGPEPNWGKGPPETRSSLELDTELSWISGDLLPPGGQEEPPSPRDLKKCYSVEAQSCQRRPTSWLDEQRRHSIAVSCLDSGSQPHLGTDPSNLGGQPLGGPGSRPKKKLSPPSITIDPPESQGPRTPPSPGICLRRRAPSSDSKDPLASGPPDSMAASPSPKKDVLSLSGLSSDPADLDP
compound,measurement,setting,value
CN(C)CCCCCN(C)C1=Nc2ccccc2C(CC(=O)NCc2ccccc2)N1c1ccc(-c2ccccc2)cc1.Cl.Cl (stereo unspecified),Activity,[1],0.6%
same,Activity,[2],55.3%
same,IC50,[3],1.94 µM
same,Activity,[4],98.1%
same,Activity,[5],2.2%
same,Activity,[6],1.2%
same,Ratio IC50,[7],2
same,Activity,[8],0.1%
same,IC50,[9],4.07 µM
same,inhibition,[10],76.6%
same,Activity,[11],8.8%
same,Activity,[12],33.6%
CN(C)CCN1CCN(C2=Nc3ccccc3C(CC(=O)NCc3ccc([N+](=O)[O-])cc3)N2c2ccc(-c3ccccc3)cc2)CC1.Cl (stereo unspecified),IC50,[3],2.18 µM
same,Ratio IC50,[7],2
same,IC50,[9],4.69 µM
same,inhibition,[10],38.1%
CN(C)CCN1CCN(C2=Nc3ccccc3C(CC(=O)NCc3ccc(N(S(C)(=O)=O)S(C)(=O)=O)cc3)N2c2ccc(-c3ccccc3)cc2)CC1.Cl (stereo unspecified),IC50,[3],16.1 µM
same,IC50,[13],0.52 µM
same,Ratio IC50,[7],2
same,IC50,[9],20.7 µM
same,inhibition,[10],64.3%
CN(C)CCN1CCN(C2=Nc3ccccc3C(CC(=O)OCc3ccccc3)N2c2ccc(-c3ccccc3)cc2)CC1 (stereo unspecified),IC50,[3],2.7 µM
same,IC50,[13],1.81 µM
same,Ratio IC50,[7],2
same,IC50,[9],4.29 µM
same,inhibition,[10],46.4%
CN(C)C(=O)NCCCN(C)C1=Nc2ccccc2C(CC(=O)NCc2ccc(F)cc2)N1c1ccc(-c2ccccc2)cc1.Cl (stereo unspecified),IC50,[3],7.43 µM
same,IC50,[13],0.6 µM
same,Ratio IC50,[7],2
same,IC50,[9],15 µM
same,inhibition,[10],53.5%
CN(C)CCCCCCN(C)C1=Nc2ccccc2C(CC(=O)NCc2ccccc2)N1c1ccc2ccccc2c1.Cl (stereo unspecified),IC50,[3],2.54 µM
same,Ratio IC50,[7],2
same,IC50,[9],5.44 µM
same,inhibition,[10],26.4%
CN(C)CCN1CCN(C2=Nc3ccccc3C(CC(=O)NCc3ccccc3)N2c2ccc(C3CCCCC3)cc2)CC1.Cl (stereo unspecified),Activity,[14],2.5%
same,Activity,[1],4.6%
same,Activity,[2],15.8%
same,viability at 3 µM,[15],67.4%
same,Activity,[16],3.2%
same,inhibition,[17],Dose-dependent effect
same,IC50,[3],0.93 µM
same,IC50,[13],1.04 µM
same,Activity,[18],30.4%
same,Ratio IC50,[19],2
same,Activity,[4],77.8%
same,Activity,[20],1.3%
same,Activity,[21],32.1%
same,Activity,[22],Active
same,Activity,[23],Active
same,Activity,[5],16%
same,Activity,[6],15.7%
same,Ratio IC50,[7],2
same,Ratio IC50,[24],2
same,viability at 5 µM,[25],53.4%
same,Activity,[26],0.3%
same,Activity,[27],Active
same,Activity,[8],1.9%
same,inhibition,[9],Dose-dependent effect
same,IC50,[9],2.25 µM
same,Activity,[28],1.9%
same,inhibition,[10],53.2%
same,Activity,[29],2.5%
same,Activity,[30],13.3%
same,viability at 1 µM,[31],91.8%
same,Activity,[11],12.8%
same,Activity,[12],55.4%
CC(C)c1ccc(N2C(N3CCN(CCN(C)C)CC3)=Nc3ccccc3C2CC(=O)NCc2ccccc2)cc1.Cl (stereo unspecified),IC50,[3],3.02 µM
same,Ratio IC50,[7],2
same,IC50,[9],7.57 µM
same,inhibition,[10],39.2%
COCC(=O)O[C@]1(CCN(C)CCCc2nc3ccccc3[nH]2)CCc2cc(F)ccc2[C@@H]1C(C)C [MIBEFRADIL],Activity,[32],66.8%
same,IC50,[3],18.4 µM
same,Activity,[33],13.4%
same,Activity,[34],10.9%
same,Activity,[35],10%
same,Activity,[36],9.6%
same,Activity,[37],11.2%
same,IC50,[9],24.8 µM
same,Activity,[38],66.1%
same,Activity,[39],12%
COc1ccc(CNC(=O)CC2c3ccccc3N=C(N(C)CCCCCCN(C)C)N2c2ccc3ccccc3c2)cc1.Cl (stereo unspecified),IC50,[3],3.99 µM
same,IC50,[13],0.73 µM
same,Ratio IC50,[7],2
same,IC50,[9],6.65 µM
same,inhibition,[10],55.2%

# — ChEMBL document CHEMBL3232892, “Inhibition of cellular proliferation and induction of apoptosis in human lung adenocarcinoma A549 cells by T-type calcium channel antagonist” (Bioorg Med Chem Lett, 2014)
